This is a sample that favours compounds with a hit; in the whole collection about 3.7% have one here.
CHOP UPR activ: activators of apoptotic CHOP UPR arm, primary screen, cell-based, CHO-CHOP luciferase reporter, luminescence, uHTS; UPR activation; percent of tunicamycin response over DMSO baseline; activation, % at 10 µM; 330,000 compounds, 0.34% hits;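 active = at 10 µM dose, activation of 40% or more, normalized to positive control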;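 note: 100% = tunicamycin at 10 µg/mL and 0% = DMSO alone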
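Test system: CHO CHOP reporter cells. Input: 500 CHO-CHOP cells per well. Medium: F12 with 10% FBS. Technique: luciferase luminescence. Measure: percent activation relative to tunicamycin control. Dosing: 10 µM compound, 0.5% DMSO. Timing: 16-18 h cell attachment, then 6 h compound exposure, 37 °C.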
B2AR ag: beta2AR agonists driving receptor internalization, primary screen, cell-based, FAP fluorogen, flow cytometry. Beta-2 adrenergic receptor (Homo sapiens), P07550. Am2.2-beta2AR cells. response, % (test concentration not listed). 340,000 compounds, 0.43% hits. AID 504454, 2011;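 active = response above a set limit, near 3 SD of response in nonfluorescent compounds, cut at about 42% in these data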
Dynein transport: inhibitors of GR-EGFP nuclear translocation, primary screen, dynein cargo transport inhibitor project, imaging, high-content, 3617.4 mouse cells; test concentration mostly 20 µM; stimulated with dexamethasone, 1 µM; hits give low values; 220,000 compounds, 0.47% hits; z-score, hits read low;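 active = plate z-score of nuclear minus cytoplasmic receptor signal below a set negative limit, without overly bright fluorescence or cell loss, cut at about -3.5 in these data, passing the limit was not always enough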;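 note: z-score of nuclear minus cytoplasmic ring GR-EGFP intensity difference per well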
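Schedule: 48 h induction, then 1 h compound, then 30 min agonist, 37 °C. Buffer or medium: tetracycline-free induction medium containing charcoal-stripped FBS. Reagent: 1.0 µM final dexamethasone stimulus. Evaluation: nuclear versus cytoplasmic GR-EGFP signal, averaged per well. Signal: high-content fluorescence imaging after fixation.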
XBP1 UPR activ: activators of adaptive XBP1 UPR arm, primary screen, cell-based, CHO-XBP1 luciferase reporter, luminescence, uHTS | 330,000 compounds, 0.33% hits | IRE1-XBP1 UPR activation; percent of tunicamycin response, DMSO as zero | activation, % at 20 µM;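 active = versus positive control, 20 µM dose yields 30% or more activation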;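 note: 100% = tunicamycin at 10 µg/mL and 0% = DMSO only wells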
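Signal: luciferase luminescence; Assay system: CHO-XBP1 luciferase reporter cells; Amount: one thousand reporter cells per well; Dosing: 20 µM single concentration, DMSO 1%; Benchmarks: high control tunicamycin 10 µg/mL final, low control DMSO vehicle only; Schedule: 6 h compound exposure at 37 °C, 5% CO2; Evaluation: percent activation relative to tunicamycin reference.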
Mdm2 ligase inh: MDM2-luciferase reporter signal enhancers, primary screen, MDM2 E3 ligase inhibitor project, cell-based, luminescence, 1536-well; 210,000 compounds, 0.11% hits; AID 1230, 2008; signal enhancement, % at 5 µM; cell-based MDM2 ubiquitination luciferase reporter, 2 h; 0 = plate control, 100 = twice control, blank-subtracted;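 active = signal enhancement of 30% or more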;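 note: luminescence tracks abundance of the self-degrading MDM2-luciferase fusion protein; higher signal means inhibition of MDM2 E3 ligase activity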
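test system = mammalian cells stably expressing self-ubiquitinating, self-degrading MDM2 E3–luciferase fusion | quantity = 2000 cells/well | incubation = cell settling 4 h, compound treatment 2 h, both 37 °C | signal = luminescence with SteadyLite reagent, 15 min at room temperature | evaluation = % enhancement relative to plate controls after blank subtraction | benchmarks = plate controls and plate blanks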
Mdm2 MdmX PPI: inhibitors of human Mdm2-MdmX association, primary screen, cell-based, luminescence, split luciferase, SaOS-2, uHTS; 330,000 compounds, 3% hits; Protein Mdm4 (Homo sapiens) + E3 ubiquitin-protein ligase Mdm2 (Homo sapiens), …; SaOS-2 split-luciferase Mdm2/MdmX complementation; inhibition, % at 8 µM;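 active = inhibition of at least 50% at 8 µM in the primary screen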
Target sequence (O15151 whole entry, looked up): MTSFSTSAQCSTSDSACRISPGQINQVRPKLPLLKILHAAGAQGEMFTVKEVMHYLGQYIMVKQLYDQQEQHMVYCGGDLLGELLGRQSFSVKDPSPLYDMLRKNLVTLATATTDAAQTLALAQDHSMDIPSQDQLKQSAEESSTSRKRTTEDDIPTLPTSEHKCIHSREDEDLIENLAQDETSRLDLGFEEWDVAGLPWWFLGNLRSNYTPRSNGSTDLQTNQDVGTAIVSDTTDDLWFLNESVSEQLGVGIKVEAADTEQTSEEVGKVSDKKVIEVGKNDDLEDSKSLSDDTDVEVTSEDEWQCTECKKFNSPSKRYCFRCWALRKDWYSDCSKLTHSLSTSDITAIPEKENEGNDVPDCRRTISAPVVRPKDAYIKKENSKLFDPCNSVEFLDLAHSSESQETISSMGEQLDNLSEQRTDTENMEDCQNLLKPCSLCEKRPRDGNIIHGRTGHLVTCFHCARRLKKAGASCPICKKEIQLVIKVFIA
Target sequence (Q00987 whole entry, looked up): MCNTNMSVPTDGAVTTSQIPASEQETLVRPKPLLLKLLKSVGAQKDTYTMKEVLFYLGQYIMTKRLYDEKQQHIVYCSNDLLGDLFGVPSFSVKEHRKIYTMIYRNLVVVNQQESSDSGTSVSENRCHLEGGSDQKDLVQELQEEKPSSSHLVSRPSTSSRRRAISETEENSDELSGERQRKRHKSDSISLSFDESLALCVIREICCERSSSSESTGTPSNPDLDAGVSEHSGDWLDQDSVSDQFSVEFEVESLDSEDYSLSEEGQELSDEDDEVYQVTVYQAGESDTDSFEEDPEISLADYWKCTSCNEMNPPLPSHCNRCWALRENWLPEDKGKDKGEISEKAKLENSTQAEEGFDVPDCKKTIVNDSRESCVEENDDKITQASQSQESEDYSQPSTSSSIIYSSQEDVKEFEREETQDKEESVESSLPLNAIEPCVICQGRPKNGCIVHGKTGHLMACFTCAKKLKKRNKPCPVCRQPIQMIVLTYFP
Dynein inh conf: dynein cargo transport inhibitors, GR-EGFP translocation, confirmation, imaging, high-content imaging, GR-EGFP cells; shares compounds with Dynein transport; 3617.4 GR-EGFP nuclear translocation imaging, dexamethasone-induced; calls only at 20 µM; 1,000 compounds, 69% hits;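 active = inhibition of receptor movement into the nucleus at or above a set limit in both runs, with normal cell brightness and cell count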;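 note: dexamethasone at 1 µM final in well for 30 min; nuclear minus cytoplasmic GR-EGFP mean intensity difference in channel 2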
Numbers without * were called inactive; i = inactive; ? = inconclusive; . = no result given; + = active, no number.

SMILES | CHOP UPR activ | B2AR ag | Dynein transport | XBP1 UPR activ | Mdm2 ligase inh | Mdm2 MdmX PPI | Dynein inh conf
COc1ccc(CC(=O)Nc2cccnc2)cc1 | 3 | -10 | . | -4 | . | 3 | .
CCOc1ccc(NC(=O)CN(C)C(=O)c2sc3ccccc3c2Cl)cc1OCC | -1 | -1 | . | -1 | . | 8 | .
Cc1ccc(-n2ncc3c2CC(C)(C)CC3NC(=O)CCc2cccnc2)cc1 (stereo unspecified) | 0 | -1 | . | -7 | . | 13 | .
COCc1cc(S(=O)c2ccc(Cl)cc2)nc(C)n1 (stereo unspecified) | . | -5 | -4.5* | . | -26 | . | +
COc1ccc(NC(=O)/C(Cl)=C(/Cl)S(=O)(=O)Cc2ccc(C)cc2)cn1 | . | 62* | -5* | . | -18 | . | i
O=S1(=O)CCC(NC(=S)SCCOc2ccccc2)C1 (stereo unspecified) | 12 | 15 | -3.9* | -3 | -13 | 28 | +
O=C(O)c1ccc(NC(=O)c2ccco2)c(NC(=O)c2ccco2)c1 | 2 | 1 | . | 3 | . | 10 | .
Cn1c(-c2ccccc2)c(C(=O)CCl)c2ccccc21 | . | 32 | -3.8* | . | 11 | . | +
C[C@@H]1CC=C[C@H]2[C@H]1C(=O)N(Cc1ccccc1)[C@H]2c1ccc2ccccc2c1 | 2 | 7 | -0.16 | -4 | 15 | 25 | .
COc1ccc(CN=Cc2[nH]c3ccc(Br)c(Cl)c3c2O)cc1 | 1 | -196 | -5* | -2 | -7 | 13 | +
N#CCCn1cc(C=C(C#N)C#N)c(-c2ccc(-c3ccccc3)cc2)n1 | 6 | 0 | -4.1* | -2 | -4 | 31 | ?
Cc1ccc(C(C)C)c(OCC(=O)NN=C(CCl)CCl)c1 | 10 | . | -4.6* | -2 | -3 | 16 | +
COc1ccc(CC(=O)n2[nH]c(=O)ccc2=O)cc1OC | 0 | 4 | -3.6* | -1 | -10 | 27 | i
CN(C)CCCNCC(=O)NN(c1ccccc1)c1ccccc1 | 0 | . | 1.6 | -1 | . | -20 | .
Cc1ccc(S(=O)(=O)/N=c2\ccc(Cl)cn2C(F)F)cc1 | 2 | -2 | -3.8* | 2 | -1 | -6 | i
Cc1ccc(/C=C/C(=O)NCC2COc3ccccc3O2)o1 (stereo unspecified) | 0 | -4 | -6.6* | -2 | -17 | 23 | +
COc1cc2nc(=S)n3[nH]c(COc4ccccc4C)nc3c2cc1OC | 0 | 1 | 2.4 | -1 | -9 | 4 | .
CCn1c(=O)cc(C(=O)OC)sc1=Nc1ccc(F)c(F)c1 | 8 | 7 | -3.9* | 6 | 2 | 19 | +
COc1cccc(NC(=O)N2CCCC2C(=O)NC2CCCC2)c1 (stereo unspecified) | 0 | 6 | . | -8 | . | 1 | .
CCOC(=O)C1=C(C)N(c2ccc(C)c(C)c2)C(=O)/C1=C\c1ccco1 | 2 | -6 | -0.92 | -1 | -15 | 1 | .
COc1ccc(NC(=O)c2nnn(CC(=O)Nc3ccc4c(c3)OCO4)c2N)cc1OC | 0 | 5 | . | -2 | . | 28 | .
Cc1ccc(F)cc1NC(=O)c1sc2ncn(CC(=O)N3CCN(c4ccccn4)CC3)c(=O)c2c1C | -1 | 2 | . | -3 | . | 12 | .
COc1ccc(NC(=O)CCc2nc3ccccc3s2)c(OC)c1 | -2 | 10 | -5.7* | -1 | -10 | 7 | i
COc1cc2c(cc1OC)CN(C(=O)CCNC(=O)c1ccccc1Cl)CC2 | 1 | -12 | . | 3 | . | 11 | .
CCn1c(C)c(CS(=O)(=O)c2ccccc2)[nH]c1=O | 2 | -8 | -5.6* | -5 | -24 | 1 | +
SMILES | CHOP UPR activ | B2AR ag | Dynein transport | XBP1 UPR activ | Mdm2 ligase inh | Mdm2 MdmX PPI | Dynein inh conf
COc1ccc(CCNC(=O)CCC(=O)NC2CCCC(C)C2C)cc1OC (stereo unspecified) | -2 | 5 | . | 0 | . | -15 | .
CCc1ccc(NS(=O)(=O)c2cccs2)cc1 | 0 | -1 | -4.1 | 2 | -15 | 7 | i
CCOC(=S)SCC(=O)Nc1nc(C)c(C)s1 | 3 | -1 | -3.9* | -5 | . | 2 | +
CCN(CC)c1ccc2cc(-c3nc(-c4ccc(OC)cc4)cs3)c(=O)oc2c1 | 0 | . | -5.1* | -2 | -2 | 5 | +
O=C1C=C(NC2=CC3OC(c4ccccc4)OCC3OC2=O)CCC1 (stereo unspecified) | . | 6 | -4.4* | . | -12 | . | +
CNc1ccc(/C=C2\CSc3ccccc3C2=O)cc1[N+](=O)[O-] | 3 | -3 | -4* | 5 | 9 | -4 | i
O=C(NCc1nnc(SCC(=O)N2CCN(c3ccccc3)CC2)o1)c1c(F)cccc1F | 0 | 4 | . | -5 | . | 3 | .
Cc1ccc(/C=C2/C(=O)ON=C2c2ccccc2)o1 | 6 | 39 | -6* | 20 | 1 | 23 | +
Cc1ccc(-n2nnnc2CCl)cc1 | . | 7 | -6.1* | . | 3 | . | +
CC1=NOC(=O)/C1=C\c1ccc(-c2ccccc2Br)o1 | . | 36 | -3.7* | . | -23 | . | +
CN(C)CCC(C(=O)c1ccccc1)c1ccccn1 (stereo unspecified) | . | -4 | . | . | . | . | .
Cc1nc2sc3c(c2c(=O)n1N)CCC3 | 1 | -2 | -0.17 | -8 | -8 | -9 | .
CCCc1cc(-n2ccnc2)n2c(nc3ccccc32)c1C#N | 1 | -38 | -8.1 | -4 | -10 | 25 | i
C=CCOc1ccc(/C=C2\SC(N)=NC2=O)cc1OC | 3 | 3 | . | 4 | . | 14 | .
COc1ccc(-c2oc(NC(=O)CSc3ncn[nH]3)c(C#N)c2-c2ccc(OC)cc2)cc1 | -1 | 2 | -1.4 | -3 | 8 | 48 | .
CCCCN1C(=O)/C(=C/C=C2\Oc3ccccc3N2CC)SC1=S | . | i | -4.6 | . | 2 | . | +
COc1ccc(CC(=O)OC(C)C(=O)NC2CCCCC2C)cc1 (stereo unspecified) | -1 | 2 | . | 0 | . | 9 | .
Cn1cnc([N+](=O)[O-])c1S(=O)(=O)Oc1ccccc1 | . | 19 | . | . | . | . | .
CC(C)n1c(SCC(=O)NC2CC2)nnc1-c1ccco1 | -2 | 0 | . | -1 | . | -15 | .

Bioassay records (PubChem BioAssay)
